Screens (PubChem)
E-sel inducer = E-selectin induction on HUVECs; AID 686992; 0.37% of 260,000 active; HUVEC E-selectin immunofluorescence imaging; normalized: neutral wells 0, TNF-alpha wells 100; activation, % at 7.58 µM; P16581;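 active means mean E-selectin-positive cell signal at least 10% of the positive control, reached in at least 60% of replicates, without over 20% cell loss; inconclusive means no rule given, readout overlaps actives, possibly toxicity-flagged; inactive means the rest, including those meeting only one limit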
Target sequence (P16581 whole entry, looked up): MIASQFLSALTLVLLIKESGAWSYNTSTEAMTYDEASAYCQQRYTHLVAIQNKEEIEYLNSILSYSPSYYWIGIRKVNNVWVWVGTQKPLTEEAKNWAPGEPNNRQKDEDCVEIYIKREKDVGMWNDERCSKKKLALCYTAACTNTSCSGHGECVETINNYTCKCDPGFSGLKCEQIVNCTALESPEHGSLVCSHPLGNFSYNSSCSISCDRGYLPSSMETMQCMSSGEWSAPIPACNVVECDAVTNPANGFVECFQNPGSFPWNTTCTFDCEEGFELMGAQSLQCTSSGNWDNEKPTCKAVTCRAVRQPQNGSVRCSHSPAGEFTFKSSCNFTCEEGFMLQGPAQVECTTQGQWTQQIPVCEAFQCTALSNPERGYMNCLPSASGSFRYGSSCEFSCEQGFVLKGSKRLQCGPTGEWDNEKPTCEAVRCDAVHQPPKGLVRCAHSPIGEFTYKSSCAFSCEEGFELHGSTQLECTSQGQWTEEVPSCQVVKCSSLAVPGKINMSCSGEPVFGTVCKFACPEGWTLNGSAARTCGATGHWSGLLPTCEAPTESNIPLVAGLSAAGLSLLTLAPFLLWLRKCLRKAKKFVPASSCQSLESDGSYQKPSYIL
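Read-out: % PE-positive cells | Test system: HUVEC | Doses: One compound dose added by pin transfer | Buffer or medium: EGM-2 over gelatin coat | Signal: Immunofluorescence imaging | Benchmarks: TNF-alpha, DMSO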
DENV2 CPE = DENV2-induced cell death inhibition; 1.7% of 350,000 active; DENV2-infected cells, cytopathic effect rescue, plate reader; AID 651640; CPE inhibition, % at 9.99 µM; in the data active means CPE inhibition above about 20%, passing the limit was not always enough; inconclusive means no clear call, values can overlap the other calls; tested in BHK-21 cells;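 further: 0% = median of neutral control wells and 100% = median of positive control wells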
SIRT5 block = sirtuin-5 (human) deacylase inhibition; Q9NXA8; Purified SirT5, succinyl-peptide AMC, trypsin-coupled fluorescence; inhibition, % at 15 µM; 1.1% of 330,000 active; in the data active means inhibition above about 15%; inconclusive means no clear call, values can overlap the other calls
* = called active by the depositor; ? = inconclusive; · = no result given. In the library only some 2.9% were active in any assay of this set; here they are far more common.

SMILES	E-sel inducer	DENV2 CPE	SIRT5 block
CC(O)(c1cccnc1)c1nc(/C=C/c2ccccc2)cs1 (stereo not drawn)	0	14	·
N#C[C@H]1[C@@H](c2ccccc2C2=CCCC2)[C@H](CO)N1C(=O)c1ccccn1	0	6	0
C[C@H](CO)N1C[C@H](C)[C@@H](CN(C)C(=O)Nc2cccc3ccccc23)OCCCC[C@H](C)Oc2ccc(NS(=O)(=O)c3cn(C)cn3)cc2C1=O	4	-19	-4
Cc1ccccc1C(=O)Nc1ccccn1	0	·	·
C[C@@H]1CCCCO[C@@H](CN(C)C(=O)Nc2ccc3c(c2)OCO3)[C@H](C)CN([C@H](C)CO)C(=O)c2cc(NC(=O)Nc3ccccc3)ccc2O1	·	7	3
Cc1c(OCC(=O)NC(Cc2c[nH]c3ccc(O)cc23)C(=O)O)ccc2c3c(c(=O)oc12)CCC3 (stereo not drawn)	2	-5	-2
O=C(Nc1c2c(nn1-c1ccc(F)cc1)CS(=O)C2)c1ccc(S(=O)(=O)N2CCOCC2)cc1 (stereo not drawn)	·	1	-1
O=C(Nc1ccc(C(=O)O)cc1)/C(=C\c1ccco1)NC(=O)c1ccc(Br)cc1	0	9	24*
CO[C@@H]1CN(C)C(=O)c2ccc(NS(=O)(=O)c3ccc(-c4ccccc4)cc3)cc2OC[C@H](C)NC[C@@H]1C	0	-4	·
O=C(OCCc1cc2ccccc2c(=O)o1)c1cccs1	0	8	13
C[C@H](CO)N1C[C@H](C)[C@H](CN(C)C(=O)Cc2ccccc2)Oc2ncc(C3=CCCCC3)cc2C1=O	0	17	21*
C[C@H](CO)N1C[C@H](C)[C@H](CN(C)Cc2ccncc2)Oc2ccc(NC(=O)CCN3CCOCC3)cc2C1=O	-7	3	25*
C[C@H]1CN([C@@H](C)CO)S(=O)(=O)c2ccc(C3=CCCCC3)cc2O[C@H]1CN(C)S(=O)(=O)c1ccc(F)cc1	1	1	27*
CCC1=Nc2cc(C(=O)NCCN3CCOCC3)ccc2Sc2ccccc21	·	-3	4
COCC(C)n1c(C)cc(C(=O)COC(=O)CCc2nc3ccccc3c(=O)[nH]2)c1C (stereo not drawn)	0	2	20*
O=C(CN1CCN(c2nc(-c3ccc(F)cc3)cs2)CC1)Nc1ccc2c(c1)OCO2	·	10	-4
COc1ccc(NC(=O)Nc2cccc3c2O[C@@H](CN(C)CC2CCCCC2)[C@H](C)CN([C@H](C)CO)C3=O)cc1	0	-9	1
CCCc1cc(=O)oc2c(C)c(OC3CCCCC3=O)ccc12 (stereo not drawn)	1	26*	-2
COc1ccccc1S(=O)(=O)N[C@@H]1CC[C@@H](CCNC(=O)C2CCCC2)O[C@@H]1CO	0	20*	0
CC(=O)C1=C(C)N(Cc2ccc(Cl)cc2)C(=S)NC1c1ccc(Cl)cc1 (stereo not drawn)	0	55*	0
CCC(=O)N1[C@H](CO)[C@H](c2ccc(-c3ccc(C#N)cc3)cc2)C12CN(C(C)=O)C2	1	4	-5
COc1ccc(C#Cc2cnc3c(c2)C(=O)N([C@H](C)CO)C[C@@H](C)[C@@H](CN(C)CC2CCOCC2)O3)cc1	0	3	0
CC1CCCN(CCCOc2ccc(Cl)cc2Br)C1 (stereo not drawn)	0	7	-7
COc1ccc2c3c([nH]c2c1)[C@H](CO)N(S(=O)(=O)c1ccc(C)cc1)CC31CN(C(=O)Cc2cccnc2)C1	0	27*	2
COc1ccc(N2CCN(CC(O)COc3ccccc3[N+](=O)[O-])CC2)cc1 (stereo not drawn)	·	5	0
SMILES	E-sel inducer	DENV2 CPE	SIRT5 block
Cc1ccc(S(=O)(=O)N(C)C[C@@H]2OCCCC[C@@H](C)Oc3ccc(NS(=O)(=O)c4c(C)noc4C)cc3C(=O)N([C@H](C)CO)C[C@@H]2C)cc1	0	-2	2
COc1ccc(S(=O)(=O)Nc2ccc3c(c2)C(=O)N([C@@H](C)CO)C[C@@H](C)[C@@H](CN(C)Cc2ccc4c(c2)OCO4)OCCCC[C@H](C)O3)cc1	0	22*	4
COc1ccc(S(=O)(=O)N(C)C[C@H]2Oc3ccc(NS(=O)(=O)c4ccc(Cl)cc4)cc3C(=O)N([C@@H](C)CO)C[C@@H]2C)cc1	1	-7	3
O=C(C[C@H]1C[C@@H]2c3cc(NC(=O)Nc4ccccc4F)ccc3O[C@@H]2[C@@H](CO)O1)NC1CCCC1	0	23*	1
C[C@@H]1CCCCO[C@H](CN(C)C(=O)c2ccncc2)[C@@H](C)CN([C@@H](C)CO)C(=O)c2cc(NC(=O)NC3CCCCC3)ccc2O1	0	1	·
CCNC(=O)Cc1ccc(S(=O)(=O)N2CCOCC2)s1	·	?	0
C/C=C/c1ccc([C@@H]2[C@@H](CO)N(C(=O)C3CC3)[C@H]2CN(C)C(C)=O)cc1	0	-9	-6
O=C(N[C@H]1CC[C@@H](CCNC(=O)C2CCCCC2)O[C@@H]1CO)c1ccncc1	0	24*	-1
CC(=O)c1ccc(N2CCc3ccccc3C2)c([N+](=O)[O-])c1	70*	2	·
CC1CCCCC1NC(=O)COC(=O)c1cc(=O)[nH]c2ccccc12 (stereo not drawn)	·	10	2
CC1C(=O)Nc2ccccc2N1C(=O)c1ccc(O)cc1 (stereo not drawn)	0	-4	-3
O=C(C1CCCC1)N1CCC(CC2CC(c3cccc(Br)c3)=NO2)(C(=O)NCC2CCCCC2)CC1 (stereo not drawn)	0	53*	4
C[C@@H]1CN([C@@H](C)CO)C(=O)c2cccc(NC(=O)c3ccc(-c4nccs4)cc3)c2O[C@H]1CN(C)S(C)(=O)=O	-5	-4	-2
CCc1nnc(NC(=O)CSc2nnc(CNC(=O)c3ccccc3)o2)s1	0	2	0
CO[C@H]1CN(C)C(=O)c2cc(NC(=O)c3nc4ccccc4s3)ccc2OC[C@H](C)N(Cc2cncnc2)C[C@@H]1C	1	-2	15*
Cc1noc(C)c1S(=O)(=O)Nc1ccc2c(c1)C(=O)N([C@H](C)CO)C[C@H](C)[C@H](CN(C)C(=O)Nc1ccccc1)OCCCC[C@H](C)O2	0	33*	-9
O=C(O)C1(c2ccccc2)CCN(S(=O)(=O)c2ccccc2)CC1	1	-3	-7
Cc1ccc(C(=O)N/N=c2\sc3ccccc3n2C)cc1	·	11	-5
CC(=O)c1ccccc1NC(=O)CSCc1nc2sc(C)c(C)c2c(=O)[nH]1	0	16	-3
C[C@@H]1CN([C@H](C)CO)S(=O)(=O)c2ccc(-c3ccncc3)cc2O[C@H]1CN(C)Cc1ccc(Oc2ccccc2)cc1	131*	-6	1
O=C1/C(=C/c2ccc(Br)cc2)Oc2cc(O)ccc21	0	-1	-1
C#CCNC(=O)C1=C[C@H](c2cn(C(C)=O)c3ccccc23)C[C@H](OCc2ccc(CO)cc2)O1	1	-10	-2
C[C@H]1CN([C@@H](C)CO)C(=O)c2ccccc2-c2ccccc2CO[C@H]1CN(C)Cc1cccc2c1OCCCO2	0	-5	-1
C#CCC(NC(=O)c1ccc(C#N)cc1)C(=O)NCCC (stereo not drawn)	0	-7	·
CCc1ccc(NC(=O)C(=O)NCC2CCCN2S(=O)(=O)c2ccccc2)cc1 (stereo not drawn)	3	-4	0
